Experimental data taken from ChEMBL document CHEMBL4346663, “N-Cinnamoylanthranilates as human TRPA1 modulators: Structure-activity relationships and channel binding sites” (Eur J Med Chem, 2019).
The source made the active and inactive calls. No cut-off for these calls is given here.

Key:
[1] = tested on: Transient receptor potential cation channel subfamily A member 1 (Homo sapiens), O75762 [F909A]; experiment: Antagonist activity at human TRPA1 Phe909Ala mutant expressed in HEK293 cells assessed as Ca2+ influx at 100 uM by fluorescence assay; format: cell-based
Sequence of Transient receptor potential cation channel subfamily A member 1 (Homo sapiens), O75762 [F909A] (O75762 whole entry F909A): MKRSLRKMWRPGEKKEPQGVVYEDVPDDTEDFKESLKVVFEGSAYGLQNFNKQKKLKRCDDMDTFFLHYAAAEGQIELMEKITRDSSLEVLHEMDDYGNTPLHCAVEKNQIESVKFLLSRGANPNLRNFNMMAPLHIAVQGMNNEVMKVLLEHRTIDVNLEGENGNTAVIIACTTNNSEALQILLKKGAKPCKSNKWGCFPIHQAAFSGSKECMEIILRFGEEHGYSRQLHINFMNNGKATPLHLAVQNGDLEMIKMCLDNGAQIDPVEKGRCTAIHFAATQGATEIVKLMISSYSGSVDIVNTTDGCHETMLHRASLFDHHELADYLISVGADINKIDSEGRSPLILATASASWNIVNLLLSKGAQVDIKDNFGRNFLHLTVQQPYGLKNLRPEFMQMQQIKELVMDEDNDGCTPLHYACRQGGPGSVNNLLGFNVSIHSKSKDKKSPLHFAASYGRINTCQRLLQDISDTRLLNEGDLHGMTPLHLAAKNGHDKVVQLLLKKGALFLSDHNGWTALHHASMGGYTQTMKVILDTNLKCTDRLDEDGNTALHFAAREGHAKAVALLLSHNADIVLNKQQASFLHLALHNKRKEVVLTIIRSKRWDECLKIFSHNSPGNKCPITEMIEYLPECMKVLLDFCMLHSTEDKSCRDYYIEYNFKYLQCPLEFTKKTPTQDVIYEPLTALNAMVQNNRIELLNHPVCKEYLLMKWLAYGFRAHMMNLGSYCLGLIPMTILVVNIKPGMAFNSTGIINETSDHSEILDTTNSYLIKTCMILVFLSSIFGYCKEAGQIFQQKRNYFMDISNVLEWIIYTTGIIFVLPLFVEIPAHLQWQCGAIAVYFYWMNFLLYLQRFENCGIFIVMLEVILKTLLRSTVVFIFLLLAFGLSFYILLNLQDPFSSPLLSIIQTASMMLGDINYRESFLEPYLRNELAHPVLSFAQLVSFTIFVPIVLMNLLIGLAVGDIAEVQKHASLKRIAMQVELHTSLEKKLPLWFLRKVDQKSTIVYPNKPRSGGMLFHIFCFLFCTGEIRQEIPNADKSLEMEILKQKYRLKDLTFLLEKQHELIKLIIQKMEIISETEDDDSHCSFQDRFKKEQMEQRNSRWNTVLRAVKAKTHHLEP
In short: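 hTRPA1 F909A or F944A mutant HEK293 stable clones, loaded with Fluo-4AM (2 µM, 45 min, room temperature). Compound pre-incubated 10 min before the standard agonist was added. FlexStation fluorescence (485/538 nm). ΔRFU normalized to the standard agonist response set at 100 %, after DMSO vehicle subtraction.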

[2] = target: T1, Transient receptor potential cation channel subfamily A member 1 (Homo sapiens, UniProt O75762); experiment: Antagonist activity at human TRPA1 expressed in HEK293 cells assessed as inhibition of CA-induced increase in calcium influx incubated for 10 mins prior to CA addition by Fluo-4-AM dye based fluorescence assayy; format: cell-based
T1 sequence (O75762 whole entry): as the sequence (O75762 whole entry F909A) above, with A909F counted along it

[3] = target: T1, Transient receptor potential cation channel subfamily A member 1; experiment: Agonist activity at human TRPA1 expressed in HEK293 cells assessed as increase in calcium influx by Fluo-4-AM dye based fluorescence assay; format: cell-based; conditions: read-out: EC50
In short: (§1)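 Stably transfected hTRPA1- or hTRPM8-HEK293 cells on poly-D-lysine plates for 48 h, loaded with Fluo-4AM (2 µM, 45 min, dark, room temperature), in isotonic HEPES buffer pH 7.4. FlexStation 240 s run: 20 s baseline, compound added, calcimycin added at 180 s. ΔRFU expressed as % calcimycin, DMSO-subtracted. Screening N = 3. Dose-response curves fitted for logEC50 (N = 3 in duplicate or triplicate).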

[4] = target: T1, Transient receptor potential cation channel subfamily A member 1; experiment: Agonist activity at human TRPA1 in WI38 cells assessed as increase in calcium influx by Fluo-4-AM dye based fluorescence assay; format: cell-based
[5] = tested on: Transient receptor potential cation channel subfamily A member 1 (Homo sapiens), O75762 [F909A]; experiment: Agonist activity at human TRPA1 Phe909Ala mutant expressed in HEK293 cells assessed as Ca2+ influx at 30 uM by fluorescence assay; format: cell-based
In short: (§2)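 HEK293 cells stably expressing hTRPA1 point mutants (C621A, F909A or F944A), single-cell cloned under G418 selection. Cells plated on poly-D-lysine for 48 h, loaded with Fluo-4AM 2 µM for 45 min at room temperature. FlexStation read (ex 485/em 538 nm): 20 s baseline, compound added, calcimycin added at 180 s. Response expressed as % calcimycin from ΔRFU, vehicle-subtracted, and compared with wild-type hTRPA1 cells.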

[6] = Dissociation constant, pKa of the compound at pH 7.4; format: physicochemical
[7] = target: T1, Transient receptor potential cation channel subfamily A member 1; experiment: Irreversible desensitizing activity at human TRPA1 expressed in HEK293 cells assessed as CA-induced increase in Ca2+ influx at >30 uM pretreated with compound followed by drug wash-out and CA challenge by Fluo-4-AM dye based fluorescence assay; format: cell-based
In short: (§3)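 hTRPA1-HEK293 cells loaded with Fluo-4AM were pre-incubated with compound, then washed and resuspended in fresh assay buffer. The response to cinnamaldehyde (30 µM) was then measured by FlexStation calcium fluorescence.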

[8] = target: T2, Transient receptor potential cation channel subfamily M member 8 (Homo sapiens, UniProt Q7Z2W7); experiment: Antagonist activity at human TRPM8 expressed in HEK293 cells assessed as inhibition in WS5-induced increase in calcium influx incubated for 10 mins prior to WS5 challenge by Fluo-4-AM dye based fluorescence assay; format: cell-based
In short: (§4)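 hTRPM8-HEK293 cells loaded with Fluo-4AM (2 µM, 45 min). Test compound pre-incubated 10 min before WS5 standard agonist. FlexStation fluorescence at 485/538 nm. ΔRFU given as % of WS5 response after DMSO vehicle subtraction. N = 3. IC50 from dose-response curves.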
Target sequence in this assay (Q7Z2W7 whole entry): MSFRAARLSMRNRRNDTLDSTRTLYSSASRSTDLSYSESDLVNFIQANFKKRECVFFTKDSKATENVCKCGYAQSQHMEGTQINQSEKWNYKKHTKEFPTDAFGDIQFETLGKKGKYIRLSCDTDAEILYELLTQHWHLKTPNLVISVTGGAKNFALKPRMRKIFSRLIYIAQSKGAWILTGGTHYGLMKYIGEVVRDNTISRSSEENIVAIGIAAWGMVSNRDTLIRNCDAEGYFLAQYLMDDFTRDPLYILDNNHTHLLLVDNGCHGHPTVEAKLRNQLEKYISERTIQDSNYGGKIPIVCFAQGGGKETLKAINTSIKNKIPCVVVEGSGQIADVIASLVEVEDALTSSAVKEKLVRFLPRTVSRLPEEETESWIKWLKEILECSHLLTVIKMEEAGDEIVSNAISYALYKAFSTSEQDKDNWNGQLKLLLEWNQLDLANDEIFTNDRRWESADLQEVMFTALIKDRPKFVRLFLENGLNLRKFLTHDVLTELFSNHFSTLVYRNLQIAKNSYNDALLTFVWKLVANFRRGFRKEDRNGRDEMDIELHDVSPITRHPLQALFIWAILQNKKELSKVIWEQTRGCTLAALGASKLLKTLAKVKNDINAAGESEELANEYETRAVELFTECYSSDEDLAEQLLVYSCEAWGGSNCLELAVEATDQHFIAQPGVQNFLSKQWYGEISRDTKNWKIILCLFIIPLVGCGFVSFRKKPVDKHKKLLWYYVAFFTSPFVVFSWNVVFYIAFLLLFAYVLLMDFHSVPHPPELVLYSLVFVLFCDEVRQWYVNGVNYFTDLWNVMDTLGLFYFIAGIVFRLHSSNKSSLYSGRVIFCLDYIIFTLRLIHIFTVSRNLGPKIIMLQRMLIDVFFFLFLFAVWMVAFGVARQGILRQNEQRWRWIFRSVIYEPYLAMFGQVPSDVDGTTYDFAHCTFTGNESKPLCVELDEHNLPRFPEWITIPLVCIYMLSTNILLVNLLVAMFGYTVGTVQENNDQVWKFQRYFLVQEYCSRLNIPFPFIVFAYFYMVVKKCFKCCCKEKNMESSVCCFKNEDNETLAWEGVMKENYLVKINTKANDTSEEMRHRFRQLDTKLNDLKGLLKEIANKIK

[9] = target: T2, Transient receptor potential cation channel subfamily M member 8; experiment: Agonist activity at human TRPM8 expressed in HEK293 cells assessed as increase in calcium influx at 100 uM by Fluo-4-AM dye based fluorescence assay relative to calcimycin; format: cell-based; in short: as §1
Target sequence in this assay (Q7Z2W7 whole entry, looked up): as the sequence (Q7Z2W7 whole entry) above

[10] = target: T2, Transient receptor potential cation channel subfamily M member 8; experiment: Agonist activity at human TRPM8 expressed in HEK293 cells assessed as increase in calcium influx at 30 uM by Fluo-4-AM dye based fluorescence assay relative to calcimycin; format: cell-based; in short: as §1
Target sequence in this assay (Q7Z2W7 whole entry, looked up): as the sequence (Q7Z2W7 whole entry) above

[11] = target: T1, Transient receptor potential cation channel subfamily A member 1; experiment: Agonist activity at human TRPA1 expressed in HEK293 cells assessed as increase in calcium influx at 30 uM by Fluo-4-AM dye based fluorescence assay relative to calcimycin; format: cell-based; in short: as §1
[12] = target: T1, Transient receptor potential cation channel subfamily A member 1; experiment: Antagonist activity at human TRPA1 expressed in HEK293 cells assessed as increase in calcium influx at 100 uM incubated for 10 mins prior to CA addition by Fluo-4-AM dye based fluorescence assay relative to CA; format: cell-based; set-up: scale not given: the % may be the effect or the level left
In short: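 hTRPA1-HEK293 cells loaded with Fluo-4AM (2 µM). Compound pre-incubated 10 min, then cinnamaldehyde standard agonist added. FlexStation read, ex 485/em 538 nm. ΔRFU normalized to the CA response set at 100 % after DMSO vehicle subtraction. N = 3. logIC50 taken from dose-response fits.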

[13] = target: T2, Transient receptor potential cation channel subfamily M member 8; experiment: Antagonist activity at human TRPM8 expressed in HEK293 cells assessed as increase in calcium influx at 100 uM incubated for 10 mins prior to WS5 challenge by Fluo-4-AM dye based fluorescence assay relative to WS5; format: cell-based; set-up: scale not given: the % may be the effect or the level left; in short: as §4
Target sequence in this assay (Q7Z2W7 whole entry, looked up): as the sequence (Q7Z2W7 whole entry) above

[14] = target: T1, Transient receptor potential cation channel subfamily A member 1; experiment: Reversible desensitizing activity at human TRPA1 expressed in HEK293 cells assessed as CA-induced increase in Ca2+ influx upto 10 uM pretreated with compound followed by drug wash-out and CA challenge by Fluo-4-AM dye based fluorescence assay; format: cell-based; in short: as §3
[15] = target: T1, Transient receptor potential cation channel subfamily A member 1; experiment: Modulating activity at human TRPA1 expressed in HEK293 cells assessed as desensitization of CA-induced increase in Ca2+ influx at 10 uM measured within 10 mins by Fluo-4-AM dye based fluorescence assay; format: cell-based
In short: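 hTRPA1-HEK293 cells with Fluo-4AM. Real-time fluorescence recorded for 10 min after compound addition (10 µM), followed by challenge with cinnamaldehyde (30 µM) to assess desensitization of the agonist response.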

Cavia porcellus [16] = organism: Cavia porcellus; experiment: Agonist activity at TRPA1 in Dunkin-Hartley guinea pig vagus nerve assessed as activation of vagus nerve by measuring depolarization at 100 uM […]
In short: (§5)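 Isolated vagus nerves from male Dunkin-Hartley guinea pigs (300-400 g, eight animals). Compound DMSO stocks diluted 1000× in Krebs-Henseleit buffer. Viability checked with capsaicin (1 µM) at the start and acrolein (300 µM) at the end. Single non-cumulative concentrations applied for 2 min each, with KH wash to baseline between them. DMSO vehicle run alike. Depolarization recorded in mV.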

Cavia porcellus [17] = organism: Cavia porcellus; experiment: Antagonist activity at TRPA1 in Dunkin-Hartley guinea pig vagus nerve assessed as inhibition of ACR-stimulated vagus nerve by measuring depolarization at 100 uM incubated for 10 mins followed by ACR stimulation for 140 secs […]
In short: (§6)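 Guinea pig vagus nerve (male Dunkin-Hartley) in Krebs-Henseleit buffer; compound from DMSO stock diluted 1000×. Two control acrolein (300 µM, 2 min) responses, each washed to baseline. Then 10 min compound pretreatment and re-stimulation with acrolein 300 µM for 2 min 20 s. After washout, a recovery acrolein response was taken. Depolarization recorded in mV.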

[18] = tested on: Transient receptor potential cation channel subfamily A member 1 (Homo sapiens), O75762 [F944A]; experiment: Agonist activity at human TRPA1 Phe944Ala mutant expressed in HEK293 cells assessed as Ca2+ influx at 10 uM by fluorescence assay; format: cell-based; in short: as §2
Sequence of Transient receptor potential cation channel subfamily A member 1 (Homo sapiens), O75762 [F944A] (O75762 whole entry F944A): as the sequence (O75762 whole entry F909A) above, with A909F, F944A counted along it

[19] = tested on: Transient receptor potential cation channel subfamily A member 1 (Homo sapiens), O75762 [F944A]; experiment: Agonist activity at human TRPA1 Phe944Ala mutant expressed in HEK293 cells assessed as Ca2+ influx at 30 uM by fluorescence assay; format: cell-based; in short: as §2
[20] = tested on: Transient receptor potential cation channel subfamily A member 1 (Homo sapiens), O75762 [F909A]; experiment: Agonist activity at human TRPA1 Phe909Ala mutant expressed in HEK293 cells assessed as Ca2+ influx at 10 uM by fluorescence assay; format: cell-based; in short: as §2
[21] = target: T2, Transient receptor potential cation channel subfamily M member 8; experiment: Agonist activity at human TRPM8 expressed in HEK293 cells assessed as increase in calcium influx at 3 uM by Fluo-4-AM dye based fluorescence assay relative to calcimycin; format: cell-based; in short: as §1
Target sequence in this assay (Q7Z2W7 whole entry, looked up): as the sequence (Q7Z2W7 whole entry) above

[22] = target: T2, Transient receptor potential cation channel subfamily M member 8; experiment: Antagonist activity at human TRPM8 expressed in HEK293 cells assessed as increase in calcium influx at 30 uM incubated for 10 mins prior to WS5 challenge by Fluo-4-AM dye based fluorescence assay relative to WS5; format: cell-based; set-up: scale not given: the % may be the effect or the level left; in short: as §4
Target sequence in this assay (Q7Z2W7 whole entry, looked up): as the sequence (Q7Z2W7 whole entry) above

[23] = target: T1, Transient receptor potential cation channel subfamily A member 1; experiment: Antagonist activity at human TRPA1 expressed in HEK293 cells assessed as increase in calcium influx at 3 uM incubated for 10 mins prior to CA challenge by Fluo-4-AM dye based fluorescence assay […]; format: cell-based
Cavia porcellus [24] = organism: Cavia porcellus; experiment: Agonist activity at TRPA1 in Dunkin-Hartley guinea pig vagus nerve assessed as activation of vagus nerve by measuring depolarization at 300 uM […]; in short: as §5
Cavia porcellus [25] = organism: Cavia porcellus; experiment: Antagonist activity at TRPA1 in Dunkin-Hartley guinea pig vagus nerve assessed as inhibition of ACR-stimulated vagus nerve by measuring depolarization at 300 uM incubated for 10 mins followed by ACR stimulation for 140 secs […]; in short: as §6

Row | Structure (SMILES) | IC50 [2] | EC50 [3] | Activity [5] | pKa [6] | Activity [9] | Activity [10] | Activity [11] | Activity [12] | Activity [13] | further results
1 | CC(C)c1ccc(NC(=O)Cn2cnc3c2c(=O)n(C)c(=O)n3C)cc1 | 18 µM | – | – | – | – | – | – | – | – | Activity [1]: Active
2 | Cc1cccc(Nc2ccccc2C(=O)O)c1C [MEFENAMIC ACID] | – | 16 µM | Active | – | – | – | – | – | – | EC50 [4]: 61 µM
3 | O=C(/C=C/c1ccc(Br)cc1)Nc1ccccc1C(=O)O | 9 µM | 12 µM | – | 3.4 | inactive | inactive | 60% | 6% | 35% | Activity [7]: Active; IC50 [8]: 59 µM; Activity [14]: Active; Activity [15]: Active
4 | O=C(/C=C/c1ccc(C(F)(F)F)cc1)Nc1ccccc1C(=O)O | – | 27 µM | Active | 3.4 | inactive | inactive | 51% | 28% | 17% | Activity (Cavia porcellus [16]): Active; IC50 [8]: 34 µM; inhibition (Cavia porcellus [17]): inactive; Activity [18]: inactive; Activity [19]: Active; Activity [20]: Active
5 | O=C(/C=C/c1ccc(Cl)cc1)Nc1ccccc1C(=O)O | 4 µM | 10 µM | – | 3.4 | inactive | inactive | 62% | 7% | 40% | Activity [7]: Active; Activity (Cavia porcellus [16]): Active; Activity [14]: Active; Activity [15]: Active
6 | COC(=O)c1ccccc1NC(=O)CCOc1ccccc1 | – | – | Active | 11.9 | – | – | 45% | – | – | Activity [21]: inactive; Activity [22]: 12%; Activity [23]: inactive; Activity [19]: inactive
7 | O=C(/C=C/c1ccc(O)cc1)Nc1ccccc1C(=O)O | 43 µM | – | – | 3.5 | inactive | inactive | 1% | 35% | 70% | Activity [1]: inactive; Activity (Cavia porcellus [24]): Active; inhibition (Cavia porcellus [25]): inactive
